Values after ≈ are worked out from the molar mass of the structure shown. Active and inactive are the calls of the source. The rule behind the calls is not given here.
Key:
Staphylococcus aureus [1] = assay: Antibacterial activity against methicillin sensitive Staphylococcus aureus UAMS1; type: functional
Summary of the method: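 Broth microdilution in Mueller Hinton broth; DMSO stocks (12.8 mg/mL) serially diluted, 2 µL added per well, giving up to 256 µg/mL. Inoculum grown at 37 °C, 200 rpm to OD600 0.18, diluted to final 3x10^5 cells/mL, count confirmed by plating. Technical duplicate; 16-24 h at 37 °C; MIC = lowest concentration with visual growth inhibition.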

Staphylococcus aureus [2] = assay: Antibacterial activity against vancomycin-resistant Staphylococcus aureus; type: functional
Summary of the method: (§1)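 Broth microdilution MIC in Mueller Hinton broth. Stocks 12.8 mg/mL in DMSO, serially diluted twofold, 2 µL added per well (top final 256 µg/mL). Inoculum grown at 37 °C, 200 rpm to OD600 0.18, then diluted to 3x10^5 cells/mL final, checked by plate count. Incubated 16-24 h at 37 °C, technical duplicates. MIC read as lowest concentration with visible growth inhibition.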

Staphylococcus aureus [3] = assay: Antibacterial activity against methicillin resistant Staphylococcus aureus USA300; type: functional; summary of the method: as §1
Staphylococcus aureus [4] = assay: Antibacterial activity against vancomycin-intermediate Staphylococcus aureus; type: functional; summary of the method: as §1
Staphylococcus aureus [5] = assay: Antibacterial activity against methicillin resistant Staphylococcus aureus; type: functional; summary of the method: as §1
Staphylococcus aureus [6] = assay: Potency index, ratio of albocycline MIC to test compound MIC for methicillin resistant Staphylococcus aureus USA300; type: functional
Escherichia coli = assay: Antibacterial activity against Escherichia coli; type: functional, organism-based
Pseudomonas aeruginosa = assay: Antibacterial activity against Pseudomonas aeruginosa; type: functional, organism-based
Summary of the method: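 Twofold serial dilutions in 96-well microtiter plates from a 10 mg/mL DMSO starting concentration; DMSO solvent control, kanamycin positive control. Wells inoculated with 1:100 dilution of overnight cultures (P. aeruginosa strain PA10). Incubated 37 °C for 24 h; MIC scored as lowest well showing growth inhibition.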

Acinetobacter baumannii = assay: Antibacterial activity against Acinetobacter baumannii; type: functional, organism-based

SMILES | MIC (Staphylococcus aureus [1]) [µg/mL] | MIC (Staphylococcus aureus [3]) [µg/mL] | other results
CO[C@H]1/C=C/[C@@](C)(O)/C=C/C(=O)O[C@H](C)[C@@H](C)CC/C=C/1C | 2 (≈ 6.48 µM) | 2 (≈ 6.48 µM) | MIC (Staphylococcus aureus [2]): 0.5 µg/mL (≈ 1.62 µM); MIC (Staphylococcus aureus [4]): 0.5 µg/mL (≈ 1.62 µM); MIC (Staphylococcus aureus [5]): 0.5 µg/mL (≈ 1.62 µM)
COC/C1=C\CC[C@H](C)[C@@H](C)OC(=O)/C=C/[C@](C)(O)/C=C/[C@@H]1OC | 128 (≈ 378 µM) | – | –
CO[C@H]1/C=C/[C@@](C)(O)/C=C/C(=O)O[C@H](C)[C@@H](C)CC/C=C/1COP(=O)(Oc1ccccc1)Oc1ccccc1 | > 256 | > 256 | –
CO[C@H]1/C=C/[C@@](C)(OC(=O)c2ccc(F)cc2)/C=C/C(=O)O[C@H](C)[C@@H](C)CC/C=C/1C | 1 (≈ 2.32 µM) | 1 (≈ 2.32 µM) | Ratio (Staphylococcus aureus [6]): 2
C/C1=C\CC[C@H](C)[C@@H](C)OC(=O)/C=C/[C@](C)(O)/C=C/[C@@H]1O | 8 (≈ 27.2 µM) | 4 (≈ 13.6 µM) | –
C#CCO[C@@]1(C)/C=C/C(=O)O[C@H](C)[C@@H](C)CC/C=C(\C)[C@@H](OC)/C=C/1 | > 256 | – | –
CO[C@H]1/C=C/[C@@](C)(O)C(SCCN)CC(=O)O[C@H](C)[C@@H](C)CC/C=C/1C (mixture of isomers) | 128 | 256 | Activity (Escherichia coli): inactive; Activity (Pseudomonas aeruginosa): inactive; Activity (Acinetobacter baumannii): inactive
CO[C@H]1/C=C/[C@@](C)(O)/C=C/C(=O)O[C@H](C)[C@@H](C)CC/C=C/1C=O | 32 (≈ 99.3 µM) | – | –
CO[C@H]1/C=C/[C@@](C)(O)/C=C/C(=O)O[C@H](C)[C@@H](C)CC/C=C/1CO | 32 (≈ 98.6 µM) | – | –

From ChEMBL document CHEMBL4665767, “Synthesis and biological evaluation of semi-synthetic albocycline analogs” (2020)
